For orientation: half-life means the time in which the quantity being followed falls by half. Lower therefore signals rapid decline.

The results in this text go back to ChEMBL document CHEMBL3526067, “Metabolism of bis(4-fluorobenzyl)trisulfide and its formation of hemoglobin adduct in rat erythrocytes” (Drug Metab Dispos, 2013).

In series [1] the test system is Blood. Put plainly: Retention time in Sprague-Dawley rat whole blood treated with 50 uM Bis(4-fluorobenzyl)trisulfide after 15 mins by HPLC analysis. As to conditions: 0.25 h; call rule not given here. In kind it is ADME, tissue-based.
Series [2] relates to Blood. As to the kind of experiment: Drug level in Sprague-Dawley rat whole blood treated with BFBTS at 50 uM after 15 mins by HPLC analysis. It counts as ADME, tissue-based. As to conditions: 0.25 h.
The test system of series [3] is Blood. As to the kind of experiment: Drug level in Sprague-Dawley rat whole blood treated with BFBTS at 50 uM by GC/MS analysis. In kind it is ADME, tissue-based.
The nature of series [4]: Drug level in phosphate buffered saline treated with BFBTS at 5 uM by HPLC analysis in presence of GSH. It counts as physicochemical. The settings on record: buffer.
Series [5] can be described thus: Drug metabolism in phosphate buffered saline treated with BFBTS at 5 uM by HPLC analysis in presence of cysteine. As to conditions: buffer. It counts as physicochemical.
Series [6] is described as follows: Drug metabolism in phosphate buffered saline treated with BFBTS at 5 uM by HPLC analysis in presence of N-acetyl cysteine. In kind it is physicochemical. As to conditions: buffer.
Series [7] can be described thus: Drug metabolism in phosphate buffered saline treated with BFBTS at 5 uM by HPLC analysis in presence of coenzyme A. The settings on record: buffer. It counts as physicochemical.
Series [8] is described as follows: Drug metabolism in Sprague-Dawley rat RBC assessed as BFBDS metabolite formation by HPLC analysis. It counts as ADME, cell-based. The settings on record: erythrocyte. A digest of the protocol: (§1)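 BFBTS (final 50 μM) incubated at 37°C with rat RBCs diluted with an equal volume of PBS, for 5, 10, 15, 30, 45 and 60 min. For M2 (p-FBM) and M3 (p-FBA), two volumes of acetonitrile added before HPLC. BFBTS and M1 were extracted by a cited method.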

Series [9] is described as follows: Drug metabolism in Sprague-Dawley rat RBC assessed as p-FBA metabolite formation by HPLC analysis. It counts as ADME, cell-based. As to conditions: erythrocyte. A digest of the protocol:
as §1

Series [10] is described as follows: Drug metabolism in Sprague-Dawley rat RBC assessed as BFBTS formation by HPLC analysis. The settings on record: erythrocyte. In kind it is ADME, cell-based. The method, boiled down: as §1
Series [11] in a line: Drug level in Sprague-Dawley rat RBC treated with BFBTS by HPLC analysis. It counts as ADME, cell-based. The settings on record: erythrocyte. A digest of the protocol: (§2)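 Male Sprague-Dawley rat RBCs (200–220 g rats), washed three times with PBS pH 7.4 and resuspended in PBS, incubated separately with each metabolite. Metabolites confirmed against authentic standards.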

Series [12] is described as follows: Drug level in Sprague-Dawley rat RBC treated with BFBDS by HPLC analysis. It counts as ADME, cell-based. The settings on record: erythrocyte. The method, boiled down: as §2
Series [13] can be described thus: Drug level in Sprague-Dawley rat RBC treated with p-FBA by HPLC analysis. It counts as ADME, cell-based. The settings on record: erythrocyte.
For series [14], the system named is Blood. As to the kind of experiment: Drug level in Sprague-Dawley rat whole blood treated with BFBTS by HPLC analysis. In kind it is ADME, tissue-based.
The test system of series [15] is Blood. Put plainly: Drug metabolism in Sprague-Dawley rat whole blood assessed as BFBDS metabolite formation at 50 uM by GC/MS analysis. In kind it is ADME, tissue-based.
Series [16] relates to Blood. As to the kind of experiment: Drug metabolism in Sprague-Dawley rat whole blood assessed as p-FBM metabolite formation at 50 uM by GC/MS analysis. In kind it is ADME, tissue-based.
Series [17] in a line: Drug metabolism in phosphate buffered saline assessed as p-FBM metabolite formation at 5 uM by HPLC analysis in presence of GSH. It counts as physicochemical. The settings on record: buffer.
Series [18] can be described thus: Drug metabolism in phosphate buffered saline assessed as p-FBM metabolite formation at 5 uM by HPLC analysis in presence of cysteine. In kind it is physicochemical. As to conditions: buffer.
A short description of series [19]: Drug metabolism in phosphate buffered saline assessed as p-FBM metabolite formation at 5 uM by HPLC analysis in presence of coenzyme A. The settings on record: buffer. It counts as physicochemical.
Series [20] is described as follows: Stability of compound in phosphate buffered saline at 5 uM after 30 mins by HPLC analysis in presence of GSH. In kind it is physicochemical. The settings on record: buffer, 0.5 h.
Series [21] can be described thus: Stability of compound in phosphate buffered saline at 5 uM after 30 mins by HPLC analysis in presence of cysteine. In kind it is physicochemical. The settings on record: buffer, 0.5 h.
Series [22] is described as follows: Stability of compound in phosphate buffered saline at 5 uM after 30 mins by HPLC analysis in presence of N-acetyl cysteine. In kind it is physicochemical. As to conditions: buffer, 0.5 h.
A short description of series [23]: Stability of compound in phosphate buffered saline at 5 uM after 30 mins by HPLC analysis in presence of coenzyme A. As to conditions: buffer, 0.5 h. It counts as physicochemical.
Series [24] is described as follows: Stability in Sprague-Dawley rat RBC at 5 uM incubated for 1 hr after 5 mM thiol residue blocking agent iodoacetamide challenge by HPLC analysis. As to conditions: erythrocyte. It counts as ADME, cell-based.
The nature of series [25]: Drug metabolism in Sprague-Dawley rat RBC assessed as p-FBM metabolite formation by HPLC analysis. It counts as ADME, cell-based. As to conditions: erythrocyte. A digest of the protocol:
as §1

Series [26] can be described thus: Drug level in Sprague-Dawley rat RBC treated with p-FBM by HPLC analysis. As to conditions: erythrocyte. It counts as ADME, cell-based. A digest of the protocol: as §2
In series [27] the test system is Blood. Put plainly: Drug metabolism in Sprague-Dawley rat whole blood assessed as BFBDS metabolite formation by HPLC analysis. It counts as ADME, tissue-based.
For series [28], the system named is Blood. As to the kind of experiment: Drug metabolism in Sprague-Dawley rat whole blood assessed as p-FBM metabolite formation by HPLC analysis. In kind it is ADME, tissue-based.
Series [29] concerns Blood. As to the kind of experiment: Drug metabolism in Sprague-Dawley rat whole blood assessed as p-FBA metabolite formation by HPLC analysis. In kind it is ADME, tissue-based.
In series [30] the test system is Blood. Put plainly: Drug metabolism in Sprague-Dawley rat whole blood assessed as p-FBA metabolite formation at 50 uM by UPLC-MS/MS analysis. In kind it is ADME, tissue-based. The method, boiled down: (§3)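 p-FBA in rat whole blood incubated with BFBTS, measured by UPLC-MS. 0.1% formic acid/acetonitrile gradient at 0.2 ml/min, column 25°C. Capillary 3.30 kV, cone 31 V, source 150°C, desolvation 350°C.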

Series [31] can be described thus: Drug recovery in Sprague-Dawley rat whole blood at 64 uM after 2 hrs by HPLC analysis. As to conditions: read-out: Drug recovery. It counts as ADME, tissue-based. The method, boiled down: (§4)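 Recovery test: BFBTS 64 μM incubated for 2 h with rat whole blood, plasma (3,000 g, 10 min) or PBS-washed RBCs. Liquid-liquid extraction, then HPLC; recovery compared across the three matrices.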

Series [32] is described as follows: Drug recovery in Sprague-Dawley rat plasma at 64 uM after 2 hrs by HPLC analysis. In kind it is ADME, cell-free. As to conditions: read-out: Drug recovery. A digest of the protocol: as §4
A short description of series [33]: Drug recovery in Sprague-Dawley rat RBC at 64 uM after 2 hrs by HPLC analysis. In kind it is ADME, cell-based. As to conditions: erythrocyte. The method, boiled down:
as §4

Series [34] is described as follows: Drug metabolism in Sprague-Dawley rat RBC assessed as rapid p-FBM metabolite formation at 50 uM by HPLC analysis. It counts as ADME, cell-based. As to conditions: erythrocyte. The method, boiled down: as §1
The nature of series [35]: Drug metabolism in Sprague-Dawley rat RBC assessed as p-FBA metabolite formation at slow rate at 50 uM by HPLC analysis. The settings on record: erythrocyte. It counts as ADME, cell-based. A digest of the protocol: as §1
Series [36] in a line: Half life in Sprague-Dawley rat diluted RBC at 25 uM by HPLC analysis. The settings on record: diluted red blood cells (RBC). In kind it is ADME, cell-based, Erythrocyte. A digest of the protocol:
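BFBTS incubated with diluted rat RBCs (10^8/ml) for 1.5, 3, 5, 10 and 15 min. After extraction, BFBTS measured by HPLC. Half-life from nonlinear regression of concentration-time data; n = 3, means with SD.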

A short description of series [37]: Half life in Sprague-Dawley rat diluted RBC at 1 uM by HPLC analysis. In kind it is ADME, cell-based, Erythrocyte. As to conditions: diluted red blood cells (RBC).
Series [38] is described as follows: Drug metabolism in phosphate buffered saline assessed as BFBDS metabolite formation at 5 uM by HPLC analysis in presence of GSH. In kind it is physicochemical. The settings on record: buffer.
Series [39] is described as follows: Drug metabolism in phosphate buffered saline assessed as BFBDS metabolite formation at 5 uM by HPLC analysis in presence of cysteine. It counts as physicochemical. As to conditions: buffer.
Series [40] is described as follows: Drug metabolism in phosphate buffered saline assessed as BFBDS metabolite formation at 5 uM by HPLC analysis in presence of N-acetyl cysteine. In kind it is physicochemical. The settings on record: buffer.
Series [41] concerns Blood. As to the kind of experiment: Drug level in Sprague-Dawley rat whole blood treated with BFBTS at 50 uM by UPLC-MS/MS analysis. It counts as ADME, tissue-based. The method, boiled down:
as §3

A short description of series [42]: Drug level in phosphate buffered saline treated with BFBTS at 5 uM at pH 7.4 after 30 mins by LC-MS analysis in presence of GSH. It counts as physicochemical. The settings on record: buffer, pH 7.4, 0.5 h. The method, boiled down:
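BFBTS 5 μM incubated with GSH 0.5 mM in PBS pH 7.4 for 30 min. Two volumes of acetonitrile added, then HPLC and LC-MS to identify reaction products.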

`Fc1ccc(CS)cc1`: in the series with Blood [1], the Retention_time is on record as 24.66 min. The Drug metabolism entry (in the series with Blood [2]; in the series with Blood [3]; in series [4]; in series [5]; in series [6]; in [7]) was “metabolite_detected” each time. Further, the Drug metabolism result is recorded as “metabolite_detected” in series [8]; “metabolite_detected” in [9]; “metabolite_not_detected” in series [10]; “metabolite_detected” in series [11]; “metabolite_detected” in series [12]; “metabolite_not_detected” in series [13]. The Drug metabolism entry in the series on Blood [14] was “metabolite_detected”.

Take `Fc1ccc(CSSSCc2ccc(F)cc2)cc1`: the Drug metabolism entry (in the series on Blood [15]; with Blood [16]; in series [17]; in series [18]; in series [19]; in [8]) was “metabolite_detected” throughout. The Drug metabolism result is “metabolite_detected” in series [25]; “metabolite_detected” in series [9]; “metabolite_not_detected” in series [12]; “metabolite_not_detected” in series [26]; “metabolite_not_detected” in series [13]; “metabolite_detected” with Blood [27]. The Drug metabolism entry (in the series on Blood [28]; in the series with Blood [29]; with Blood [30]; in series [34]; in series [35]; in series [38]) was “metabolite_detected” each time. Moreover, the Drug metabolism result in [39] and in series [40] was “metabolite_detected” throughout. Besides, the Stability result in [20] is “Unstable”; in series [21] it was “Unstable”; in series [22] it was “Unstable”; in series [23], “Unstable”; in series [24], “Stable”. In addition, the remaining at 2 h, 64 µM turned out to be 2.54% in series [31] and 13% in series [32]. In addition, the Drug recovery result in series [33] is listed as “Not Active”. In series [36], this compound yielded a half-life at 25 µM of 24 s. In addition, the half-life at 1 µM in series [37] is under 30 s.

`O=C(O)c1ccc(F)cc1`: the Retention_time in the series on Blood [1] was found to be 8.15 min. Further, the Drug metabolism result in the series with Blood [2] is on record as “metabolite_detected”; in series [8] it was “metabolite_not_detected”; in series [25] it was “metabolite_not_detected”; in [10] it was “metabolite_not_detected”; in series [11] it was “metabolite_detected”; in series [12], “metabolite_detected”. Also, the Drug metabolism entry (in series [26]; in the series on Blood [14]; in the series with Blood [41]) was “metabolite_detected” each time.

Regarding `Fc1ccc(CSSCc2ccc(F)cc2)cc1`, the Retention_time in the series on Blood [1] was found to be 38.89 min. Besides, the Drug metabolism entry (with Blood [2]; with Blood [3]; in series [4]; in series [5]; in series [6]; in series [7]) was “metabolite_detected” each time. Further, the Drug metabolism entry in [25] is “metabolite_detected”; in series [9], “metabolite_detected”; in series [10] it was “metabolite_not_detected”; in series [11], “metabolite_detected”; in series [26], “metabolite_detected”; in series [13], “metabolite_not_detected”. For the same compound, the Drug metabolism result with Blood [14] was “metabolite_detected”.

Consider `N[C@@H](CCC(=O)N[C@@H](CSSCc1ccc(F)cc1)C(=O)NCC(=O)O)C(=O)O`, for which, in [42], the Drug uptake entry is given as “metabolite_detected”.
